What was measured:
[1] = system: Human immunodeficiency virus 1; test: Antiviral activity against HIV1 RF infected in human CEM-SS cells assessed as inhibition of viral replication incubated for 6 days by XTT assay; format: functional, organism-based
Procedure, shortened: (§1)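 CEM-SS cells (2.5 × 10³/well) in RPMI with 10% FBS, 2 mM L-glutamine, penicillin/streptomycin; six serial compound concentrations added with HIV-1 RF titered to give 85–95% cell killing at day 6. AZT run in parallel as positive control. Incubated 6 days at 37 °C, 5% CO2; viability by XTT (OD 450/650 nm). EC50 from percent CPE reduction; SI = TC50/EC50.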

[2] = (§2) Cytotoxicity against human CEM-SS cells assessed as reduction in cell viability incubated for 6 days by […]; format: cell-based; conditions: CEM-SS cells, read-out: TC50
Procedure, shortened: (§3)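 Uninfected CEM-SS cells (2.5 × 10³/well) in RPMI with 10% FBS, 2 mM L-glutamine, penicillin/streptomycin, exposed to six serial compound concentrations for 6 days at 37 °C, 5% CO2. Viability read by XTT staining (OD 450/650 nm); TC50 derived from percent viability of uninfected drug-control wells.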

[3] = Selectivity index, ratio of TC50 for human CEM-SS cells to EC50 for HIV1 RF infected in human CEM-SS cells; format: toxicity, cell-based; conditions: for selectivity ratio: CEM-SS cells, read-out: Selectivity Index; procedure, shortened: as §1
[4] = system: CEM-SS; test: as §2; format: cell-based; conditions: cem-ss, 144 h, read-out: TC50 (the source's name); procedure, shortened: as §3
[5] = Drug metabolism of compound in glutathione assessed as 2-(3-amino 3-oxopropylcarbamoyl)benzenethiolate formation
[6] = Drug metabolism of compound in nucleophilic proteinogenic cysteines assessed as 2-(3-amino 3-oxopropylcarbamoyl)benzenethiolate formation
[7] = Dissociation constant, pKa of compound; format: physicochemical
[8] = Drug metabolism of compound in phosphate buffer incubated for 12 hrs in presence of acetyl-1,2,13C2 CoA by 13C-NMR spectrometric method
Procedure, shortened: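 Thiol and acetyl-1,2-13C2 CoA at 10:1 stoichiometric ratio incubated in degassed (helium-sparged) 0.1 M phosphate buffer pH 7.0 (4:1 H2O/D2O) with 2% DMF, 37 °C, 12 h in a sealed NMR tube. Equilibrium confirmed by 13C NMR monitoring; equilibrium constant for thiol–thioester exchange determined from spectra.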

[9] = Prodrug activation in human PBMC cells assessed as 2-(3-amino 3-oxopropylcarbamoyl)benzenethiolate formation; format: cell-based
[10] = Human immunodeficiency virus 1, RF, CEM-SS, 144 h

Row | Structure (SMILES) | EC50 [1, 10] [µM] | CC50 at 144 h [2] [µM] | selectivity ratio [3] | other results
1 | CCCC(=O)OCSc1ccccc1C(N)=O | > 100 | 12.4 |  | 
2 | CCCC(=O)OCSc1ccccc1CC(=O)NCC(N)=O | > 100 | > 100 |  | 
3 | CCCC(=O)OCSc1c(F)cccc1C(=O)NCCC(N)=O | > 100 |  |  | 
4 | CCCC(=O)OCSc1c(C)cccc1C(=O)NCCC(N)=O | > 100 |  |  | 
5 | CCCC(=O)OCSc1ccc(OC)cc1C(=O)NCCC(N)=O | 1.5 | > 100 |  | 
6 | CCCC(=O)OCSc1ccccc1C(=O)N[C@H]1CCC[C@@H]1C(N)=O (racemic) |  | 31.2 |  | EC50 [1]: 0.9 µM; Selectivity Index [3]: 34.7
7 | CCCC(=O)OCSc1ccccc1C(=O)NCCNC(C)=O | 2.6 | 91.9 | 35.3 | 
8 | CCCC(=O)OCSc1ccccc1C(=O)NCCCCC(N)=O | 3.7 | 51.7 | 14 | 
9 | CCCCCNC(=O)CNC(=O)c1ccccc1SCOC(=O)CCC | 10.3 | 24.8 | 2.41 | 
10 | CCCC(=O)OCSc1ccccc1C(=O)NCC(=O)NC | 1.4 | > 100 | > 71.4 | 
11 | CCCC(=O)OCSc1ccccc1C(=O)N[C@H]1CCC[C@@H]1C(N)=O |  |  |  | EC50 [1]: 2.9 µM; CC50 [4]: 43.3 µM; Selectivity Index [3]: 15
12 | CCCC(=O)OCSc1ccc(OC(F)(F)F)cc1C(=O)NC(C)(C)C(N)=O |  | < 56.1 |  | 
13 | CCCC(=O)OCSc1ccccc1C(=O)N[C@@H]1CCC[C@@H]1C(N)=O | 1.8 | 90 | 50 | 
14 | CCCC(=O)OCSc1ccccc1C(=O)Nc1cccc(C(N)=O)c1 | 1.2 | 17.5 | 14.6 | 
15 | CCCC(=O)OCSc1ccccc1C(=O)N(C)CC(=O)N(C)C | > 100 | 57.3 |  | 
16 | CCCC(=O)OCSc1ccccc1C(=O)NCCCCNC(C)=O | 0.57 | 17.4 | 30.5 | 
17 | CCCC(=O)OCSc1ccccc1C(=O)NCC(=O)N(C)C | 4.7 | 38.3 | 8.15 | 
18 | CCCC(=O)OCSc1ccccc1C(=O)N(C)CC(N)=O | > 100 | 55.3 |  | 
19 | CCCC(=O)OCSc1ccccc1C(=O)NCC(=O)NC(C)(C)C | 9.1 | 46.8 | 5.14 | 
20 | CCCC(=O)OCSc1ccccc1C(=O)NCC(=O)NCCN(C)C | 6.6 | 76.9 | 11.6 | 
21 | CCCC(=O)OCSc1ccccc1C(=O)N1CCC[C@H]1C(N)=O | > 100 | > 100 |  | 
22 | CCCC(=O)OCSc1ccccc1C(=O)N[C@H]1CCC[C@H]1C(N)=O (racemic) | 5.32 | 89.9 | 16.9 | 
23 | C#CCNC(=O)CNC(=O)c1ccccc1SCOC(=O)CCC | 4.7 | 95.4 | 20.3 | 
24 | CCCC(=O)OCSc1ccccc1C(=O)NC1(C(N)=O)CCCC1 | < 8.2 | > 100 |  | 
25 | CCCC(=O)OCSc1ccccc1C(=O)OCC(N)=O | > 100 | 82.1 |  | 

Row | Structure (SMILES) | EC50 [1, 10] [µM] | CC50 at 144 h [2] [µM] | selectivity ratio [3] | other results
26 | CCCC(=O)OCSc1ccccc1C(=O)NCC(N)=O | 2.9 | > 100 |  | 
27 | CCCC(=O)OCSc1ccccc1C(=O)NCC(=O)OC | > 100 | 27.3 |  | 
28 | CCCC(=O)OCSc1ccccc1C(=O)NCC(=O)NCC(=O)OC | 4.9 | > 100 | > 20.4 | 
29 | CCCC(=O)OCSc1ccccc1C(=O)N[C@@H]1CCC[C@H]1C(N)=O | 1.7 | 43.7 | 25.7 | 
30 | CCCC(=O)OCSc1ccccc1C(=O)NCCCNC(C)=O | 1.1 | 21.1 | 19.2 | 
31 | CCCC(=O)OCSc1ccccc1C(=O)Nc1ccc(C(N)=O)cc1 | 1.6 | 39 | 24.4 | 
32 | CCCC(=O)OCSc1ccccc1C(=O)NCCCCCCC(N)=O | 1 | 10.4 | 10.4 | 
33 | CCCC(=O)OCSc1ccccc1C(=O)NCC(=O)NCC(N)=O | 27.5 | > 100 | > 3.64 | 
34 | CCCC(=O)OCSc1ccccc1C(=O)NCC(=O)NCc1ccccc1 | 4.8 | 29.3 | 6.1 | 
35 | CCCC(=O)OCSc1ccccc1C(=O)NCCCCCC(N)=O | 3.1 | 16.3 | 5.26 | 
36 | CCCC(=O)OC[Se]c1ccccc1C(=O)NCCC(N)=O | 8.6 | 10.5 | 1.22 | 
37 | CCCC(=O)OCSc1ccccc1C(=O)NCC(=O)NC(C)C | 5 | 92 | 18.4 | 
38 | CCCC(=O)OCSc1ccccc1C(=O)NCCCC(N)=O | 1.2 | 56.6 | 47.2 | 
39 | CCCC(=O)OCSc1ccccc1C(=O)NC | > 100 | 5.7 |  | 
40 | CC(=O)Sc1ccccc1C(=O)NCCC(N)=O |  |  |  | Ka [5]: 84 M⁻¹ s⁻¹; Ka [6]: 84 M⁻¹ s⁻¹
41 | CCCC(=O)OC[Se]c1ccccc1C(=O)NCC(N)=O | > 100 | 6.8 |  | 
42 | NC(=O)CCNC(=O)c1cccc(S)c1 | > 100 | > 100 |  | 
43 | CCCC(=O)OCSc1ccccc1C(=O)Nc1ccccc1C(N)=O | 5.1 | 50.1 | 9.82 | 
44 | CCCC(=O)OCSc1ccccc1C(=O)N(C)CC(=O)NC | > 100 | 62.5 |  | 
45 | CCCC(=O)OCSc1ccccc1C(=O)N[C@H]1CCC[C@H]1C(N)=O |  |  |  | EC50 [1]: 3 µM; CC50 [4]: 84.8 µM; Selectivity Index [3]: 28.3
46 | CCCC(=O)OCSc1ccccc1C(=O)NCCCCCCNC(C)=O | 1.5 | 8 | 5.33 | 
47 | NC(=O)CCNC(=O)c1ccccc1S |  |  |  | pKa [7]: 5.83; Ke [8]: 0.0023
48 | CCCC(=O)OCSc1ccccc1C(=O)NCCC(N)=O | 2.4 | > 100 |  | Drug metabolism [9]: Metabolite_Detected
49 | CCCC(=O)OCSc1ccccc1C(=O)NCCCCCNC(C)=O | 3.9 | 9.2 | 2.36 | 
